Publication PMC12217639 (Scientific Reports, 2025)
Peptide text beside a SMILES is read from it.

Assays:
Assay type in all cases: cell-based, human
[1] = tested on: PDO-S (ICC patient-derived organoid); experiment: Drug sensitivity experiment of organoids; details: by IC50, 24 h, CellTiter-Glo
[2] = tested on: PDO-L (ICC patient-derived organoid); experiment: Drug sensitivity experiment of organoids; details: by IC50, 24 h, CellTiter-Glo
[3] = tested on: PDO-K (ICC patient-derived organoid); experiment: Drug sensitivity experiment of organoids; details: by IC50, 24 h, CellTiter-Glo; for overall sensitivity of the three PDOs: overall across PDO-K, PDO-S and PDO-L
HIBEpiC cells = experiment: Membrane potential; details: 1 x 10^5 cells/mL, peptide 2.5, 5, 10, 20 µM, 1 h
Summary of the method: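 A cell suspension at 1 × 10^5 cells/mL was incubated 1 h with peptide at 0 (control), 2.5, 5, 10 or 20 µM. The mixture was then loaded into a folded capillary cell, and zeta potential was read on a NanoZetasizer.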

| SMILES | rank of therapeutic effect among the drugs, PDO-S [1] | rank of therapeutic effect among the drugs, PDO-L [2] | rank of therapeutic effect among the drugs, PDO-K [3] | overall sensitivity of the three PDOs [3] | change of zeta potential of normal cells after peptide treatment (HIBEpiC cells) |
| --- | --- | --- | --- | --- | --- |
| Nc1ccn([C@@H]2O[C@H](CO)[C@@H](O)C2(F)F)c(=O)n1 [Gemcitabine] | most effective |  |  |  |  |
| CC(C)C[C@H](NC(=O)[C@H](CC(C)C)NC(=O)[C@H](CCCCN)NC(=O)[C@H](CCCCN)NC(=O)[C@H](CC(C)C)NC(=O)[C@H](CC(C)C)NC(=O)[C@H](CCCCN)NC(=O)[C@H](CCCCN)NC(=O)[C@H](CC(C)C)NC(=O)[C@H](CC(C)C)NC(=O)[C@H](CCCCN)NC(=O)[C@H](CCCCN)NC(=O)[C@H](CC(C)C)NC(=O)[C@@H](N)CC(C)C)C(N)=O [KL-8] (H-LLKKLLKKLLKKLL-NH2) |  | best therapeutic effect | best therapeutic effect | highest sensitivity | no statistically significant changes |
| CNC(=O)c1cc(Oc2ccc(NC(=O)Nc3ccc(Cl)c(C(F)(F)F)c3)cc2)ccn1 [Sorafenib, reference compound] |  |  |  | lowest sensitivity |  |
